Calls of active or inactive are those of the source. No cut-off for these calls is given here.
What was measured:
K562 [1] = assay: Induction of apoptosis in human K562 cells assessed as decrease in Bcl-2 expression level by Western blot analysis; format: functional, cell-based
Summary of the method: (§1)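 Western blot of treated K562 cells for Bcl-2, Bax, activated caspase 3 and cleaved PARP (85 kDa fragment). Blots developed by ECL, with band expression quantified by densitometry against an untreated control sample.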

K562 [2] = assay: Induction of apoptosis in human K562 cells assessed as specific necrosis by Annexin V-FITC/propidium iodide staining based flow cytometry; format: functional; design: concentration or dose not given beside the values
K562 [3] = assay: Induction of apoptosis in human K562 cells assessed as total viable cells by Annexin V-FITC/propidium iodide staining based flow cytometry (reference value: 92.45%); format: functional
HeLa = assay: Cytotoxicity against human HeLa cells assessed as reduction in cell viability after 72 hrs by MTT assay; format: functional, cell-based
K562 [4] = assay: Induction of apoptosis in human K562 cells assessed as gated early apoptotic cells by Annexin V-FITC/propidium iodide staining based flow cytometry (reference value: 3.18%); format: functional
K562 [5] = assay: Induction of apoptosis in human K562 cells assessed as gated necrotic cells by Annexin V-FITC/propidium iodide staining based flow cytometry (reference value: 0.24%); format: functional
K562 [6] = assay: Induction of apoptosis in human K562 cells assessed as specific apoptosis by Annexin V-FITC/propidium iodide staining based flow cytometry; format: functional; design: concentration or dose not given beside the values
K562 [7] = assay: Cell cycle arrest in human K562 cells assessed as total cell levels at G0/G1 phase at IC50 after 72 hrs by propidium iodide staining based flow cytometry (reference value: 39.97%); format: functional
K562 [8] = assay: Cell cycle arrest in human K562 cells assessed as accumulation at G0/G1 phase at IC50 after 72 hrs by propidium iodide staining based flow cytometry (reference value: 38.48%); format: functional
MCF7 = assay: Cytotoxicity against human MCF7 cells assessed as reduction in cell viability after 72 hrs by MTT assay; format: functional, cell-based; details: MCF7, 72 h
K562 [9] = assay: Induction of apoptosis in human K562 cells assessed as increase in cleaved PARP expression level by Western blot analysis; format: functional, cell-based; summary of the method: as §1
A549 = assay: Cytotoxicity against human A549 cells assessed as reduction in cell viability after 72 hrs by MTT assay; format: functional, cell-based; details: A549, 72 h
K562 [10] = assay: Cell cycle arrest in human K562 cells assessed as total cell levels at G2/M phase at IC50 after 72 hrs by propidium iodide staining based flow cytometry (reference value: 14.31%); format: functional
MDA-MB-231 = assay: Cytotoxicity against human MDA-MB-231 cells assessed as reduction in cell viability after 72 hrs by MTT assay; format: functional, cell-based; details: MDA-MB-231, 72 h
K562 [11] = assay: Induction of apoptosis in human K562 cells assessed as total early apoptotic cells by Annexin V-FITC/propidium iodide staining based flow cytometry (reference value: 3.07%); format: functional
K562 [12] = assay: Induction of apoptosis in human K562 cells assessed as total late apoptotic cells by Annexin V-FITC/propidium iodide staining based flow cytometry (reference value: 0.77%); format: functional
Raji = assay: Cytotoxicity against human Raji cells assessed as reduction in cell viability after 72 hrs by MTT assay; format: functional, cell-based
K562 [13] = assay: Cell cycle arrest in human K562 cells assessed as total cell levels at S phase at IC50 after 72 hrs by propidium iodide staining based flow cytometry (reference value: 36.49%); format: functional
K562 [14] = assay: Induction of apoptosis in human K562 cells assessed as gated late apoptotic cells by Annexin V-FITC/propidium iodide staining based flow cytometry (reference value: 0.88%); format: functional
K562 [15] = assay: Induction of apoptosis in human K562 cells assessed as increase in caspase 3 expression level by Western blot analysis; format: functional, cell-based; summary of the method: as §1
Jurkat = assay: Cytotoxicity against human Jurkat cells assessed as reduction in cell viability after 72 hrs by MTT assay; format: functional, cell-based
K562 [16] = assay: Induction of apoptosis in human K562 cells assessed as total necrotic cells by Annexin V-FITC/propidium iodide staining based flow cytometry (reference value: 0.23%); format: functional
K562 [17] = assay: Cell cycle arrest in human K562 cells assessed as accumulation at sub G1 phase at IC50 after 72 hrs by propidium iodide staining based flow cytometry (reference value: 1.48%); format: functional
HL-60 = assay: Cytotoxicity against human HL60 cells assessed as reduction in cell viability after 72 hrs by MTT assay; format: functional, cell-based; details: HL-60, 72 h
K562 [18] = assay: Induction of apoptosis in human K562 cells assessed as gated viable cells by Annexin V-FITC/propidium iodide staining based flow cytometry (reference value: 95.78%); format: functional
MRC5 = assay: Cytotoxicity against human MRC5 cells assessed as reduction in cell viability after 72 hrs by MTT assay; format: cell-based; details: MRC5, 72 h
K562 [19] = assay: Induction of apoptosis in human K562 cells assessed as increase in Bax expression level by Western blot analysis; format: functional, cell-based; summary of the method: as §1
K562 [20] = assay: Cell cycle arrest in human K562 cells assessed as total cell levels at M4 phase at IC50 after 72 hrs by propidium iodide staining based flow cytometry (reference value: 0.50%); format: functional
K562 [21] = assay: Cell cycle arrest in human K562 cells assessed as accumulation at S phase at IC50 after 72 hrs by propidium iodide staining based flow cytometry (reference value: 41.03%); format: functional
K562 [22] = assay: Cytotoxicity against human K562 cells assessed as reduction in cell viability after 72 hrs by MTT assay; format: functional, cell-based; details: K562, 72 h
K562 [23] = assay: Cell cycle arrest in human K562 cells assessed as accumulation at G2/M phase at IC50 after 72 hrs by propidium iodide staining based flow cytometry (reference value: 19.01%); format: functional

Compound	Activity (K562 [1])	Activity (K562 [2])	Activity (K562 [3])	IC50 (HeLa)	Activity (K562 [4])	Activity (K562 [5])	Activity (K562 [6])	Activity (K562 [7])	Activity (K562 [8])	IC50 (MCF7)	Activity (K562 [9])	IC50 (A549)	Activity (K562 [10])	IC50 (MDA-MB-231)	Activity (K562 [11])	Activity (K562 [12])	IC50 (Raji)	Activity (K562 [13])	Activity (K562 [14])	Activity (K562 [15])	further results
O=C1C=C[C@@]2(C[C@H](OC(=O)/C=C/c3ccccc3)[C@H](c3ccccc3)O2)O1	Active	28.29%	24.8%	58.5 µM	50.03%	8.36%	6.76%	18.23%	27.11%	11.4 µM	Active	0.25 µM	12.13%	3.64 µM	39.85%	8.34%	2.28 µM	27.97%	10.47%	Active	IC50 (Jurkat): 1.02 µM; Activity (K562 [16]): 6.66%; Activity (K562 [17]): 12.49%; IC50 (HL-60): 9.65 µM; Activity (K562 [18]): 31.14%; IC50 (MRC5): > 100 µM; Activity (K562 [19]): inactive; Activity (K562 [20]): 8.27%; Activity (K562 [21]): 42.16%; IC50 (K562 [22]): 4.65 µM; Activity (K562 [23]): 18.24%
O=C1C=C[C@@]2(C[C@H](OC(=O)/C=C/c3ccc(F)cc3)[C@H](c3ccccc3)O2)O1	Active	1.22%	70.05%	8.45 µM	20.44%	2.81%	18.71%	34.22%	37.01%	2.31 µM	Active	1.17 µM	26.5%	7.54 µM	10%	0.75%	5.37 µM	28.54%	1.51%	Active	IC50 (Jurkat): 4.63 µM; Activity (K562 [16]): 1.57%; Activity (K562 [17]): 3.99%; IC50 (HL-60): 1.02 µM; Activity (K562 [18]): 75.24%; IC50 (MRC5): > 100 µM; Activity (K562 [19]): inactive; Activity (K562 [20]): 3.69%; Activity (K562 [21]): 30.34%; IC50 (K562 [22]): 5.36 µM; Activity (K562 [23]): 28.66%

From ChEMBL document CHEMBL4033643, “Synthesis and in vitro antitumour activity of crassalactone D, its stereoisomers and novel cinnamic ester derivatives” (Eur J Med Chem, 2017)
